Assay outcomes: PubChem BioAssay, Johns Hopkins Ion Channel Center
In the library only some 2.9% were active in any assay of this set; here they are far more common.
Kir21 block: Kir2.1 (mouse) channel inhibition; hit rate 0.85% among 310,000; B-score at 10 µM; AID 1672; P35561; HEK293-Kir2.1, FluxOR thallium flux fluorescence; active compounds read low;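 active = fluorescence ratio B-score at or below minus 3 SD of library scores, with starting-brightness B-score within 2 SD, cut at about -4.2 in these data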;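 note: channel flux triggered by added potassium and thallium sulfate stimulus; B-score of peak minus minimum fluorescence over baseline after thallium stimulus; more negative B-score means stronger Kir2.1 block with less thallium influx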
TRPC4 block: blocks the mouse TRPC4 cation channel; Q9QUQ5; HEK293 TRPC4beta/mu-opioid, DAMGO-evoked Fluo4 calcium flux; active compounds read low; B-score at 10 µM; hit rate 0.39% among 300,000; AID 2247;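 active = B-score over 3 SD under the library average, no early fluorescence shift, positive overall ratio signal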
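Material: HEK293 cells with stable TRPC4beta plus mu-opioid receptor expression / Probe or stimulus: DAMGO in two steps, submaximal then maximal / Compound: single concentration per test compound / Technique: kinetic Fluo4 fluorescence imaging of calcium influx / Read-out: per-well B score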
TRPC6 act: activates the mouse TRPC6 cation channel; hit rate 0.13% among 310,000; B-score at 10 µM; Q61143; HEK293-TRPC6 membrane potential dye fluorescence; active compounds read high;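 active = B-score of the integrated fluorescence ratio above library mean plus 3 SD, and starting fluorescence ratio within library mean plus 5 SD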;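 note: higher score means more depolarization so channel activation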
Target sequence (Q61143 whole entry, looked up): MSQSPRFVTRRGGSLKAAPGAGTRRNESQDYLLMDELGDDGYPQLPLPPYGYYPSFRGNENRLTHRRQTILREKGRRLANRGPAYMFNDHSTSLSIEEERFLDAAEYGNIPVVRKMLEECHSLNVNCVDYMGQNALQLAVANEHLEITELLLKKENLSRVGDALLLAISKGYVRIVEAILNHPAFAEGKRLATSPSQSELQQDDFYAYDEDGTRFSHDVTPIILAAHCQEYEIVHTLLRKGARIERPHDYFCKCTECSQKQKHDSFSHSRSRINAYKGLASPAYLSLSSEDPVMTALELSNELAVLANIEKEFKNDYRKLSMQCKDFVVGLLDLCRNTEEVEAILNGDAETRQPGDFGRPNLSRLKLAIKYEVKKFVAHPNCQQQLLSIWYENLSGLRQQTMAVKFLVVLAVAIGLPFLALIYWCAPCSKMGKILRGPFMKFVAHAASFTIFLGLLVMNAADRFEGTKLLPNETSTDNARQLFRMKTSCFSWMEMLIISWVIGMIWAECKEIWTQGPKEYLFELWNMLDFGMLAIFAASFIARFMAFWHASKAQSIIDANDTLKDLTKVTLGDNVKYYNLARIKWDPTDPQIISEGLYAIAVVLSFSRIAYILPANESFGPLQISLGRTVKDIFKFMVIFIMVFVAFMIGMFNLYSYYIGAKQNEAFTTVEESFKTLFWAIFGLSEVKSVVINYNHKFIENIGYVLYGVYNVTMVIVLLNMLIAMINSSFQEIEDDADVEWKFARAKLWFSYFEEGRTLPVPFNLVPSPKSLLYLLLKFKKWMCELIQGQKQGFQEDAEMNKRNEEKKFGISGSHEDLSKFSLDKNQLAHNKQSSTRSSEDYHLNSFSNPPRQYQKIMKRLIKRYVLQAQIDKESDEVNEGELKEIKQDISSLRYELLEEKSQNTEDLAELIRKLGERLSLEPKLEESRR
TRPC6 inhibitor: mouse TRPC6 channel inhibition. B-score at 10 µM. HEK293-TRPC6, membrane potential dye, ACh-evoked depolarization; active compounds read low. Q61143. hit rate 1.1% among 310,000;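 active = B-score under library mean minus 3 SD, initial fluorescence not abnormally high, positive integrated signal ratio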;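 note: B-score derived from integrated fluorescence ratio over the kinetic read; more negative B-score means stronger inhibition of depolarization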
TRPC4 agonist: opens the mouse TRPC4 cation channel; B-score at 10 µM; AID 2237; HEK293 TRPC4beta/mu-opioid, Fluo4 calcium fluorescence; active compounds read high; Q9QUQ5; hit rate 0.49% among 310,000;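 active = B-score above 5 SD of library B-scores, and initial fluorescence ratio not above library mean plus 5 SD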;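 note: positive B-score marks a calcium rise read as TRPC4 activation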
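Incubation: 45 min room-temperature Fluo4 loading, 110 s read / System: HEK293 cells stably co-expressing mouse TRPC4beta and mu-opioid receptor / Signal: Fluo4 fluorescence, kinetic / Control set: buffer (low) and maximal DAMGO (high) / Measure: integrated baseline-normalised fluorescence ratio, converted to per-well B score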
TRPC4 potent: TRPC4 (mouse) allosteric potentiation | Q9QUQ5 | HEK293 TRPC4beta/mu-opioid, DAMGO EC20, Fluo-4 Ca2+ flux; active compounds read high | B-score at 10 µM | hit rate 0.42% among 310,000 | AID 2227;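 active = B-score of calcium response area above 5 SD of library B-scores, with initial fluorescence ratio within 5 SD of library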;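 note: B-score of integrated fluorescence ratio over time as area under calcium response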
hERG ctr: counter-screen for Kir2.1 inhibitors: effect on human hERG. inhibition, % at 10 µM. hERG-expressing cells, thallium flux. shares compounds with Kir21 block. hit rate 20% among 320. AID 2236;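 note: host cells are CHO cells stably expressing hERG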
KCNK9 inh: tests whether Kir2.1 inhibitors also affect human KCNK9; shares compounds with Kir21 block; AID 2329; hit rate 5% among 320; KCNK9-expressing cells, ion flux inhibition; inhibition, % at 10 µM
Kir2-1 patch inh: mouse Kir2.1 inward rectifier channel inhibition; inhibition, % at 25 µM; shares compounds with Kir21 block; hit rate 71% among 320; Kir2.1 cells, automated patch-clamp current inhibition; AID 463252
* = called active by the depositor; i = inactive; . = not tested or not shown. Unless noted, the rule behind the calls is not given here.

SMILES	Kir21 block	TRPC4 block	TRPC6 act	TRPC6 inhibitor	TRPC4 agonist	TRPC4 potent	hERG ctr	KCNK9 inh	Kir2-1 patch inh
O=C(Nc1cc(Cl)cc(Cl)c1)c1cccc(OC(F)F)c1	4.3	.	i	i	i	i	i	45%*	i
CCOC(=O)C1=C(C)N=c2s/c(=C\c3ccc(O)c([N+](=O)[O-])c3)c(=O)n2C1c1ccccc1OC (stereo not drawn)	0.85	i	i	i	i	i	.	.	.
CCOc1ccc(NCc2nnc(SCC(=O)Nc3nc(-c4ccccc4)cs3)n2-c2ccccc2)cc1	-0.11	i	i	i	i	i	.	.	.
Cc1nn(C(=O)c2nn(C)cc2[N+](=O)[O-])c(C)c1Br	1.1	i	i	i	i	i	.	.	.
Nc1nc(N)c2[nH]c(-c3ccccc3)nc2n1	1.4	i	i	i	i	i	.	.	.
CC(=O)N1CC(C)Sc2ccc(S(=O)(=O)NCc3ccccc3Cl)cc21 (stereo not drawn)	-6.1*	i	i	i	i	i	i	i	i
CC(OC(=O)c1cccc(-n2cnnn2)c1)C(=O)Nc1cccc(Cl)c1 (stereo not drawn)	4.4	i	i	i	i	i	i	i	i
COc1ccc2sc3ccccc3c(=O)c2c1	-0.66	i	i	i	i	i	.	.	.
COc1ccc(CNCC(O)(c2ccccc2)c2ccccc2)cc1	-6.2*	i	i	i	i	i	46%*	i	i
CCOc1ccccc1/C=C(\C#N)C1=CCCC1	-0.91	i	i	i	i	i	.	.	.
CC(=O)c1ccc(NC2=C(N3CCOCC3)C(=O)c3ccccc3C2=O)cc1	0.01	i	i	i	i	i	.	.	.
CCOc1ccc(S(=O)(=O)N2CCCC(C(=O)NCC3CCCO3)C2)cc1 (stereo not drawn)	-1.4	i	i	i	i	i	.	.	.
Cc1ccc2nc(Cl)c(CNCc3ccccc3)cc2c1	-12*	i	i	i	i	i	i	i	i
CCOc1cc(/C=N/O)ccc1OS(=O)(=O)c1ccc(C)cc1	-7.5*	i	i	i	i	i	i	i	6.7%*
COc1ccc(CCC(C)NCc2cccc(Br)c2)cc1 (stereo not drawn)	-11*	i	i	i	i	i	i	i	54%*
CC(=O)N/C(=C\c1ccccc1)C(=O)OC/C=C/c1ccccc1	0.18	i	i	i	i	i	.	.	.
Cc1c(NC(=O)COC(=O)c2ccc(Br)o2)c(=O)n(-c2ccccc2)n1C	1.8	i	i	i	i	i	i	i	i
O=C(N/C(=C\c1ccccc1)C(=O)N1CCOCC1)c1ccccc1Br	0.04	i	i	i	i	i	.	.	.
CN(C)CCOCCOc1ccc(Cl)cc1C(C)(C)C	-6*	i	i	i	i	i	47%*	i	37%*
CCN(Cc1ccncc1)C(=O)c1ccccc1NS(=O)(=O)c1ccc(Br)cc1	0.95	i	i	i	i	i	.	.	.
COc1ccc(Nc2nc(N3CCCC3)c3ccccc3n2)cc1	-11*	i	i	i	i	i	i	i	46%*
CCC1(C)Cc2sc3c(=O)[nH]c(=S)[nH]c3c2CO1 (stereo not drawn)	0.99	i	i	i	i	i	.	.	.
Cc1ccc(OCC(O)CNCc2ccc(F)cc2)cc1 (stereo not drawn)	-8.8*	i	i	i	i	i	i	i	77%*
COc1ccc(CN2CCCC(C(=O)c3ccc4c(c3)OCO4)C2)c(F)c1 (stereo not drawn)	-6.4*	i	i	i	i	i	46%*	i	23%*
Brc1ccccc1OCCCN1CCCC1	0.08	i	i	i	i	i	.	.	.
SMILES	Kir21 block	TRPC4 block	TRPC6 act	TRPC6 inhibitor	TRPC4 agonist	TRPC4 potent	hERG ctr	KCNK9 inh	Kir2-1 patch inh
CC(C)Oc1ccccc1NC(=O)CSc1nc2ccccc2c(=O)n1C	-8.9*	i	i	i	i	i	i	i	9.9%*
CCc1cc2c(CN3CCN(Cc4ccccc4)CC3)cc(=O)oc2cc1O	-6*	i	i	i	i	i	i	i	i
c1ccc(COc2ccc(OCCCNC3CCCC3)cc2)cc1	-8.8*	i	i	i	i	i	47%*	i	26%*
COc1cc(NS(=O)(=O)c2ccc(Nc3nc(-c4ccccc4)cs3)cc2)nc(OC)n1	3.6	i	i	i	i	i	i	i	i
COc1ccc(NC(=O)CCNS(=O)(=O)c2ccccc2F)cc1S(N)(=O)=O	-0.03	i	i	i	i	i	.	.	.
CCn1c(CSc2nc3ccccc3s2)nnc1SCC(=O)OC(C)(C)C	-8.7*	i	i	i	i	i	i	i	31%*
CCCCC[C@H]1CN(Cc2ccccc2)C(=O)[C@@H]1CC(=O)NCc1ccc(OC)cc1	0.75	i	i	i	i	i	.	.	.
COc1ccc(C(=O)CN2Cc3ccccc3C2=N)cc1	-11*	i	i	i	i	i	65%*	i	i
Cc1ccccc1-n1nnnc1SCC(=O)Nc1ccc(N2CCN(C)CC2)cc1	-0.28	i	i	i	i	i	.	.	.
COc1cccc(C(C)NC(=S)NCc2ccc(F)cc2)c1 (stereo not drawn)	-6.8*	i	i	i	i	i	i	31%*	43%*
O=C(NCCc1ccc(Cl)cc1)C1(c2ccccc2)CC1	-9.5*	i	i	i	i	i	i	i	44%*
CCCN1CCC(NC23CC4CC(CC(C4)C2)C3)CC1	-9.8*	i	i	i	i	i	i	i	41%*
COc1ccc(CNCC(O)COc2ccc(C)cc2[N+](=O)[O-])cc1 (stereo not drawn)	-8.7*	i	i	i	i	i	i	i	61%*
COc1ccc(/C=C2/SC(=S)N(NS(=O)(=O)c3ccccc3)C2=O)cc1	-0.4	i	i	i	i	i	.	.	.
CCCN(CCC)S(=O)(=O)c1ccc(Cl)c(OC)c1	-6.2*	i	i	i	i	i	i	i	32%*
